Laboratory results: PubChem BioAssay
Activity calls are given as the source filed them.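 Rule for the calls, unless noted: active = NADPH fluorescence slope more negative than the mean of all samples by about 3 SD, 99.7% confidence; inactive = the rest.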

What was measured:
[1] = inhibitors of TNFa-induced NFkB p65 translocation, primary screen, imaging, HUVEC, MLSMR starter and 10KST1 sets (AID 438;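 active = inhibition above 20% together with a positive visual image hit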;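 note: compound added about 3h40 before a 20 min TNFalpha stimulation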;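 for inhibition: signal is the nuclear over cytoplasmic p65 intensity ratio per well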); details: HUVEC TNFa-induced p65 nuclear translocation; cell count: measured here: nuclei count (cytotoxicity indicator), at 2.08 µM; inhibition: at 2 µM, stronger effect = higher value, 0% TNFa-plus-vehicle, 100% no-TNFa wells
[2] = inhibitors of mutant huntingtin aggregation, primary screen, imaging, exon1htt(103Q)mCFP cells, high-content imaging (AID 483;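 active = visual image review flags a hit and inhibition of aggregation exceeds 20%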;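 note: compound exposure lasted 3 days before fixation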;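 for nuclei count: percent of the per-plate median nuclei count of sample wells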); details: exon1htt(103Q)mCFP cell line, aggregate imaging, at 2 µM; inhibition of aggregation: stronger effect = higher value; nuclei count: measured here: cell count, toxicity
[3] = inhibitors of E-selectin induction by TNFa, primary screen, imaging, HUVEC, immunofluorescence, MLSMR starter and 10KST1 sets (AID 487;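 active = visually confirmed hit in the image check and inhibition above 20%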;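 for inhibition: signal is fraction of cell area covered by stained E-selectin grains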;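 for nuclei count: 100% = median nuclei count of all wells on the same plate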); details: HUVEC TNFalpha-induced E-selectin immunofluorescence imaging, at 2 µM; inhibition: stronger effect = higher value; nuclei count: measured here: cell number, toxicity
[4] = biological target: Voltage-gated potassium channel subunit beta-2 (Rattus norvegicus) (UniProt P62483); test: KvBeta enzyme negative modulators, primary screen, biochemical, NADPH fluorescence (AID 622;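 active = fluorescence slope higher than the sample average by over 3 SD, cut at about -0.22 in these data, passing the limit was not always enough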;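 note: slope of raw intensity against log time taken from 70 to 1610 s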); details: recombinant KvBeta, 4-cyanobenzaldehyde reduction, at 10 µM, stronger effect = higher value
[5] = biological target: Voltage-gated potassium channel subunit beta-2 (Rattus norvegicus) (UniProt P62483); test: KvBeta positive modulators, primary screen, biochemical, NADPH fluorescence (AID 623); details: Recombinant KvBeta, NADPH fluorescence decrease slope, 10 min; at 10 µM; stronger effect = lower value;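 note: fluorescence intensity change per second fitted from 20 to 320 s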
[6] = biological target: Muscarinic acetylcholine receptor M4 (Homo sapiens) (UniProt P08173); test: compounds altering M4/GIRK thallium flux, either direction, primary screen, M4 allosteric agonist project, cell-based, HEK293 M4/GIRK, BTC-AM (AID 625;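 active = fluorescence slope after compound addition differing from the mean of all tested samples at 99.7% confidence, mostly higher but some lower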;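 note: thallium influx through GIRK channels coupled to M4 in HEK293 cells with BTC-AM dye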); details: at 10 µM, actives lie on both sides
Summary of the method: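 assay system = HEK293 cells with M4 receptor and GIRK channels | medium = pH 7.3 thallium assay buffer | doses = 10 µM final, single point | timing = cells overnight at 37 °C, BTC-AM loading 1 h, reads 2 min total | signal = BTC-AM fluorescence, 1 Hz kinetic reads | read-out = post-addition slope, 15–24 s, of baseline-normalized fluorescence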

[7] = inhibitors of Sendai virus-induced IRF3 signaling, primary screen, TLR/RLR signaling modifier project, cell-based, Sendai virus stimulus, luciferase, 10K MLSCN set (AID 602276;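 active = inhibition at or above 50% at 10 µM; inactive = inhibition below 50%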;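 note: firefly luciferase from ISG56 promoter only with Renilla not read in this screen; 0% = Sendai virus plus DMSO and 100% = medium plus DMSO without virus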); details: HEK293 RL24 IRF3 luciferase reporter, at 10 µM, stronger effect = higher value
[8] = inhibitors of poly I:C-induced TLR3 signaling, primary screen, cell-based, poly I:C stimulus, luciferase, 10K MLSCN set (AID 602277;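 active = inhibition of the reporter signal at or above 50%; inactive = inhibition below 50%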); details: HEK293-TLR3 RL24 IRF3 luciferase reporter, at 10 µM, stronger effect = higher value

Muscarinic acetylcholine receptor M4 (Homo sapiens), sequence (P08173 whole entry, looked up): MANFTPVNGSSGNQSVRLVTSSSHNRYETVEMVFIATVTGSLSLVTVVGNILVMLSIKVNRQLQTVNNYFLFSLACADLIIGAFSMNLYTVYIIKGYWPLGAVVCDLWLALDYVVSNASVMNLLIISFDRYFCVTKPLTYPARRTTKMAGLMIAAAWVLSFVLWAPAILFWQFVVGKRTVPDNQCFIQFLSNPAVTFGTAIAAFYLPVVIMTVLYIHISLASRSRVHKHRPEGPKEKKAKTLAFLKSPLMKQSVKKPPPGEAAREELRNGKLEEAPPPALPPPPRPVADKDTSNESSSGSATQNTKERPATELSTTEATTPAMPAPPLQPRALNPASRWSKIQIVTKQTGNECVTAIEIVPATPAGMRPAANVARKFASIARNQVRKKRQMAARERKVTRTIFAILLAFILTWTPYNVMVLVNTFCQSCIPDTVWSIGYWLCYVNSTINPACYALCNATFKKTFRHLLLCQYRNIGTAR
Voltage-gated potassium channel subunit beta-2 (Rattus norvegicus), sequence (P62483 whole entry, looked up): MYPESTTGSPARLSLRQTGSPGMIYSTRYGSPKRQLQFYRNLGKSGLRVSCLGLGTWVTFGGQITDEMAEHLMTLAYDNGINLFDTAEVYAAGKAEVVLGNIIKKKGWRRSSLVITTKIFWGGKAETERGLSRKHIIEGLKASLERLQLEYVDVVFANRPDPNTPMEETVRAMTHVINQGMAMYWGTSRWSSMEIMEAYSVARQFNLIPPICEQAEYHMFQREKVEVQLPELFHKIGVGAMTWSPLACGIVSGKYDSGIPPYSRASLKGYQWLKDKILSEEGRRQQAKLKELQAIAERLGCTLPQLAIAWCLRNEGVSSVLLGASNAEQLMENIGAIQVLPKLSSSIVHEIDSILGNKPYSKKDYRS

Compound	cell count [1]	inhibition [1]	inhibition of aggregation [2]	nuclei count [2]	inhibition [3]	nuclei count [3]	fluorescence slope [4]	NADPH fluorescence slope [5]	fluorescence slope [6]	inhibition [7]	inhibition [8]
CCCn1c(N2CCN(CC(=O)Nc3ccc4c(c3)OCCO4)CC2)nc2ccccc21	411	-11% (inactive)	1.8% (inactive)	103%	-98.9% (inactive)	74.4%	-0.526 (inactive)	-0.000207 (inactive)	0.00376 (inactive)	4.25% (inactive)	20.1% (inactive)
CC(C(=O)NC1CCCCCC1)N(c1ccccc1)S(C)(=O)=O (stereo not drawn)	370	1.9% (inactive)	4.5% (inactive)	108%	-7.4% (inactive)	97%	-0.548 (inactive)	-0.000126 (inactive)	0.00352 (inactive)	15.7% (inactive)	3.26% (inactive)
Cc1ccc(C(=O)C2COC(=O)C2)cc1 (stereo not drawn)	333	4.9% (inactive)	-2.7% (inactive)	116%	-31.2% (inactive)	103%	-0.579 (inactive)	-2.8e-05 (inactive)	0.00631 (inactive)	18.7% (inactive)	0.799% (inactive)
CCCOc1cc(C)c(S(=O)(=O)N2CCN(C)CC2)cc1C	443	10.6% (inactive)	12.8% (inactive)	100%	-11.9% (inactive)	96.1%	-0.57 (inactive)	-3.7e-05 (inactive)	0.00349 (inactive)	7.65% (inactive)	10.4% (inactive)
COc1cc(CC(=O)Nc2ncc(C)s2)cc(OC)c1OC	524	-6.7% (inactive)	20.3% (inactive)	78.3%	-68.3% (inactive)	113%	-0.501 (inactive)	7.8e-05 (inactive)	0.00592 (inactive)	19.3% (inactive)	18.5% (inactive)
CCOC(=O)c1ccc(NC(=O)N2CCN(CCc3ccccc3)CC2)cc1	361	2.5% (inactive)	18.6% (inactive)	84.1%	20.3% (inactive)	75.8%	-0.475 (inactive)	-4.1e-05 (inactive)	0.00422 (inactive)	6.1% (inactive)	-14.9% (inactive)
Nc1nonc1NC(=O)CSc1nc2ccccc2s1	519	-8.4% (inactive)	39.8% (active)	61.2%	-50.5% (inactive)	103%	-0.515 (inactive)	-0.000124 (inactive)	0.00565 (inactive)	-7.11% (inactive)	15.4% (inactive)
CC1CN(S(=O)(=O)c2cccc(C(=O)OCc3cc(=O)oc4cc(O)ccc34)c2)CC(C)O1 (stereo not drawn)	380	-2.9% (inactive)	3% (inactive)	100%	-28.2% (inactive)	83%	-0.288 (inactive)	-7.6e-05 (inactive)	0.00505 (inactive)	23.9% (inactive)	23.3% (inactive)
COc1ccc(-c2nn3c(-c4ccncc4)nnc3s2)cc1OC	562	5.4% (inactive)	-7.4% (inactive)	90.8%	24.6% (inactive)	105%	-0.42 (inactive)	-0.000356 (inactive)	0.00419 (inactive)	19.4% (inactive)	24.2% (inactive)
CC(C)Cn1cc(C(=O)NCC2CCCO2)c2c3ccccc3n(C)c2c1=O (stereo not drawn)	267	11.4% (inactive)	3.2% (inactive)	79.8%	-24.4% (inactive)	107%	-0.523 (inactive)	-3.1e-05 (inactive)	0.00592 (inactive)	13.7% (inactive)	18.7% (inactive)
Cc1cc(C)c2c(n1)sc1c(N3CCOCC3)ncnc12	301	-4.9% (inactive)	-151% (inactive)	0.6%	-61.4% (inactive)	121%	-0.305 (inactive)	-6.3e-05 (inactive)	0.00639 (inactive)	5.74% (inactive)	-3.16% (inactive)
COCCOc1nc2ccccc2nc1C	351	5.2% (inactive)	8.5% (inactive)	87.8%	-5.9% (inactive)	104%	-0.615 (inactive)	-2.4e-05 (inactive)	0.00668 (inactive)	16.4% (inactive)	2.62% (inactive)
CC1CCN(C(=O)C2CCN(S(=O)(=O)c3cnc[nH]3)CC2)CC1	464	2.5% (inactive)	22% (inactive)	90.5%	-170% (inactive)	116%	-0.553 (inactive)	-1.4e-05 (inactive)	0.00577 (inactive)	15.5% (inactive)	19.2% (inactive)
